Assay results reported in ChEMBL document CHEMBL3259562, “4-Alkyloxyimino derivatives of uridine-5'-triphosphate: distal modification of potent agonists as a strategy for molecular probes of P2Y2, P2Y4, and P2Y6 receptors” (J Med Chem, 2014).
Calls of active or inactive are those of the source. The calls are words filed in the database; no cut-off is given here.

What was measured:
P2Y purinoceptor 2 [1] = target: T1, P2Y purinoceptor 2 (Homo sapiens, UniProt P41231); test: Agonist activity at human P2Y2 receptor expressed in human 1321N1 cells by functional assay; type: cell-based
Outline: (§1)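 Stable 1321N1 lines made by retroviral expression of each human receptor (parent cells lack P2YRs), seeded at 20000 cells/well two days ahead. Labelled 16 h with 1.0 μCi [3H]myo-inositol in serum-free, inositol-free DMEM. Agonist given in 100 mM Hepes pH 7.3/HBSS with 50 mM LiCl for 30 min at 37 °C. Stopped with ice-cold 50 mM formic acid, then neutralised. Total inositol phosphates taken off Dowex AG1-X8 and counted by scintillation.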

P2Y purinoceptor 4 [2] = target: T2, P2Y purinoceptor 4 (Homo sapiens, UniProt P51582); test: Agonist activity at human P2Y4 receptor expressed in human 1321N1 cells by functional assay; type: cell-based; outline: as §1
P2Y purinoceptor 6 [3] = target: T3, P2Y purinoceptor 6 (Homo sapiens, UniProt Q15077); test: Agonist activity at human P2Y6 receptor expressed in human 1321N1 cells by functional assay; type: cell-based; outline: as §1
P2Y purinoceptor 2 [4] = target: T1, P2Y purinoceptor 2; test: Agonist activity at human P2Y2 receptor expressed in human 1321N1 cells assessed as stimulation of [3H]inositol phosphate accumulation by liquid scintillation counting; type: functional, cell-based; outline: as §1
P2Y purinoceptor 4 [5] = target: T2, P2Y purinoceptor 4; test: Agonist activity at human P2Y4 receptor expressed in human 1321N1 cells assessed as stimulation of [3H]inositol phosphate accumulation by liquid scintillation counting; type: functional, cell-based; outline: as §1
P2Y purinoceptor 6 [6] = target: T3, P2Y purinoceptor 6; test: Agonist activity at human P2Y6 receptor expressed in human 1321N1 cells assessed as stimulation of [3H]inositol phosphate accumulation by liquid scintillation counting; type: functional, cell-based; outline: as §1
P2Y purinoceptor 6 [7] = target: T3, P2Y purinoceptor 6; test: Binding affinity to human P2Y6 receptor expressed in human 1321N1 cells assessed as fluorescence intensity at 100 nM for 30 mins by flow cytometry (FCM) binding assay in presence of 100 uM ecto-nucleotidase inhibitor alpha, beta-methylene-adenosine 5'-diphosphate; type: cell-based
Outline: (§2)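 P2Y6R-1321N1 cells grown in DMEM with 5% FBS, used at 80% confluence. Preincubated 30 min with 100 μM α,β-methylene-ADP plus 10 μM competing ligand, then 100 nM fluorescent ligand for 20–30 min. Cells washed three times in ice-cold DPBS, detached with 0.2% EDTA and analysed by flow cytometry (FL-4 channel, 10,000 events). MFI corrected for autofluorescence and expressed relative to ligand alone (100%); n = 4, mean ± SEM.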

P2Y purinoceptor 6 [8] = target: T3, P2Y purinoceptor 6; test: Binding affinity to human P2Y6 receptor expressed in human 1321N1 cells assessed as fluorescence intensity at 100 nM for 30 mins by flow cytometry (FCM) binding assay in presence of 10 uM MRS2179 P2Y1R-selective antagonist; type: cell-based; outline: as §2
P2Y purinoceptor 6 [9] = target: T3, P2Y purinoceptor 6; test: Binding affinity to human P2Y6 receptor expressed in human 1321N1 cells assessed as fluorescence intensity at 100 nM for 30 mins by flow cytometry (FCM) binding assay in presence of 10 uM MRS2578 noncompetitive antagonist; type: cell-based; outline: as §2
P2Y purinoceptor 6 [10] = target: T3, P2Y purinoceptor 6; test: Binding affinity to human P2Y6 receptor expressed in human 1321N1 cells assessed as fluorescence intensity at 100 nM for 30 mins by flow cytometry (FCM) binding assay in presence of 10 uM suramin competitive antagonist; type: cell-based; outline: as §2
P2Y purinoceptor 6 [11] = target: T3, P2Y purinoceptor 6; test: Binding affinity to human P2Y6 receptor expressed in human 1321N1 cells assessed as fluorescence intensity at 100 nM for 30 mins by flow cytometry (FCM) binding assay in presence of 10 uM P1-(uridine 5'-)-P4-(N4-methoxycytidine5'-)[…] selective dinucleotide agonist; type: cell-based; outline: as §2
P2Y purinoceptor 6 [12] = target: T3, P2Y purinoceptor 6; test: Binding affinity to human P2Y6 receptor expressed in human 1321N1 cells assessed as fluorescence intensity at 1 uM for 30 mins by fluorescence microscopy in presence of 10 uM MRS2578 noncompetitive antagonist; type: cell-based
Outline: (§3)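 P2Y6R-1321N1 cells on glass coverslips at 80% confluence, given fresh medium and, where stated, 10 μM noncompetitive antagonist MRS2578 for 30 min at 37 °C. Fluorescent ligand then added to 1 μM final for 30 min at 37 °C. Cells washed with ice-cold PBS, mounted and imaged by fluorescence microscopy.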

P2Y purinoceptor 6 [13] = target: T3, P2Y purinoceptor 6; test: Binding affinity to human P2Y6 receptor expressed in human 1321N1 cells assessed as fluorescence intensity at 1 uM for 30 mins by fluorescence microscopy; type: cell-based; outline: as §3

T1 sequence (P41231 whole entry): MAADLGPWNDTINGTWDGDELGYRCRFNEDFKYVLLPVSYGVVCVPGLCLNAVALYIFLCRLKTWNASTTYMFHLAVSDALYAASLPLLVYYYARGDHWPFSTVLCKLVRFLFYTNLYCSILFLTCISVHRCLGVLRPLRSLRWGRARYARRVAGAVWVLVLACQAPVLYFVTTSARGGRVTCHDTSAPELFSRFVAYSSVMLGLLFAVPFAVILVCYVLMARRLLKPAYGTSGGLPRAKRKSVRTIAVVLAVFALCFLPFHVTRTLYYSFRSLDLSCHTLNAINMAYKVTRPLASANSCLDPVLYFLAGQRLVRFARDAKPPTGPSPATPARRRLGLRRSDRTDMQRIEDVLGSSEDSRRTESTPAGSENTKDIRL
T2 sequence (P51582 whole entry): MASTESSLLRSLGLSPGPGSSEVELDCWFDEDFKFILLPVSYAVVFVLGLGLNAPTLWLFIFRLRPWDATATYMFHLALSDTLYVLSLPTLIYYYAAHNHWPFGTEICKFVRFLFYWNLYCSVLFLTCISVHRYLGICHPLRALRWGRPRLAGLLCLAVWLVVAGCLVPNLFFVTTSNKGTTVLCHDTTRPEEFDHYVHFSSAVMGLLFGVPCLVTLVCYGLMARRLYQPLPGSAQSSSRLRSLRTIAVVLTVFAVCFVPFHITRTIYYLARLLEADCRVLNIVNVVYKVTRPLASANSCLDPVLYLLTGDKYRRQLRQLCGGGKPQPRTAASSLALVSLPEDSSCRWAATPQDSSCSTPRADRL
T3 sequence (Q15077 whole entry): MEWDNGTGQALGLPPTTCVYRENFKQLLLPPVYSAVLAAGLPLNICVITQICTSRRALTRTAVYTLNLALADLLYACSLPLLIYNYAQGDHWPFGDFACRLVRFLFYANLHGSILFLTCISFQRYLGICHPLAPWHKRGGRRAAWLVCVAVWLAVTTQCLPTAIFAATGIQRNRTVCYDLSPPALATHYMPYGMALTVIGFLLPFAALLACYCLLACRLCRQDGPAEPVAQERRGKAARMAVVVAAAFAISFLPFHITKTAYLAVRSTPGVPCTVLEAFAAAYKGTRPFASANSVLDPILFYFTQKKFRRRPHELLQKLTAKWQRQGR

Row | SMILES | EC50 (P2Y purinoceptor 2 [4]) | EC50 (P2Y purinoceptor 4 [5]) | EC50 (P2Y purinoceptor 6 [6]) | also measured
1 | O=c1ccn([C@@H]2O[C@H](COP(=O)(O)OP(=O)(O)OP(=O)(O)OP(=O)(O)OC[C@H]3O[C@@H](n4cc/c(=N/OCCCc5ccccc5)[nH]c4=O)[C@H](O)[C@@H]3O)[C@@H](O)[C@H]2O)c(=O)[nH]1 |  |  |  | EC50 (P2Y purinoceptor 2 [1]): 389 nM; EC50 (P2Y purinoceptor 4 [2]): 93 nM; EC50 (P2Y purinoceptor 6 [3]): 332 nM
2 | O=C(CCCCCNC(=O)COc1ccc(/C=C/c2ccc3n2[B-](F)(F)[N+]2=C(c4cccs4)C=CC2=C3)cc1)NCCCn1cc(CCNC(=O)COc2ccc(CCCO/N=c3/ccn([C@@H]4O[C@H](COP(=O)(O)OP(=O)(O)OP(=O)(O)O)[C@@H](O)[C@H]4O)c(=O)[nH]3)cc2)nn1 | 66 nM | 70 nM | 23 nM | Activity (P2Y purinoceptor 6 [7]): Active; Activity (P2Y purinoceptor 6 [8]): Active; Activity (P2Y purinoceptor 6 [9]): inactive; Activity (P2Y purinoceptor 6 [10]): inactive; Activity (P2Y purinoceptor 6 [11]): inactive; Activity (P2Y purinoceptor 6 [12]): Active; Activity (P2Y purinoceptor 6 [13]): Active
3 | O=c1[nH]/c(=N\OCCCc2ccc(I)cc2)ccn1[C@@H]1O[C@H](COP(=O)(O)OP(=O)(O)OP(=O)(O)O)[C@@H](O)[C@H]1O | 187 nM | 91 nM | 90 nM | 
4 | O=c1[nH]/c(=N\OCCCc2cccc(F)c2)ccn1[C@@H]1O[C@H](COP(=O)(O)OP(=O)(O)OP(=O)(O)O)[C@@H](O)[C@H]1O | 190 nM | 100 nM | 539 nM | 
5 | O=c1[nH]/c(=N\OCCCc2cccc(I)c2)ccn1[C@@H]1O[C@H](COP(=O)(O)OP(=O)(O)OP(=O)(O)O)[C@@H](O)[C@H]1O | 325 nM | 114 nM | 299 nM | 
6 | O=c1[nH]/c(=N\OCCCc2cccc([N+](=O)[O-])c2)ccn1[C@@H]1O[C@H](COP(=O)(O)OP(=O)(O)OP(=O)(O)O)[C@@H](O)[C@H]1O | 457 nM | 95 nM | 9700 nM | 
7 | O=C(O)CCCO/N=c1/ccn([C@@H]2O[C@H](COP(=O)(O)OP(=O)(O)OP(=O)(O)O)[C@@H](O)[C@H]2O)c(=O)[nH]1 | 299 nM | 470 nM | 697 nM | 
8 | C#CCCCO/N=c1/ccn([C@@H]2O[C@H](COP(=O)(O)OP(=O)(O)OP(=O)(O)O)[C@@H](O)[C@H]2O)c(=O)[nH]1 | 168 nM | 410 nM | 3000 nM | 
9 | O=c1[nH]/c(=N\OCCCc2ccc3ccccc3c2)ccn1[C@@H]1O[C@H](COP(=O)(O)OP(=O)(O)OP(=O)(O)O)[C@@H](O)[C@H]1O | 139 nM | 128 nM | 90 nM | 
10 | N=c1ccc2c(-c3ccc(C(=O)NCCCCCCn4cc(CCNC(=O)COc5ccc(CCCO/N=c6/ccn([C@@H]7O[C@H](COP(=O)(O)OP(=O)(O)OP(=O)(O)O)[C@@H](O)[C@H]7O)c(=O)[nH]6)cc5)nn4)cc3C(=O)O)c3ccc(N)c(S(=O)(=O)O)c3oc-2c1S(=O)(=O)O | 577 nM | 200 nM | 334 nM | 
11 | O=c1[nH]/c(=N\OCCCc2ccccc2)ccn1[C@@H]1O[C@H](COP(=O)(O)OP(=O)(O)OP(=O)(O)OP(=O)(O)OC[C@H]2O[C@@H](n3cc/c(=N/OCCCc4ccccc4)[nH]c3=O)[C@H](O)[C@@H]2O)[C@@H](O)[C@H]1O |  |  |  | EC50 (P2Y purinoceptor 2 [1]): > 10000 nM; EC50 (P2Y purinoceptor 4 [2]): 1330 nM; EC50 (P2Y purinoceptor 6 [3]): > 10000 nM
12 | O=c1[nH]/c(=N\OCCCc2ccncc2)ccn1[C@@H]1O[C@H](COP(=O)(O)OP(=O)(O)OP(=O)(O)O)[C@@H](O)[C@H]1O | 285 nM | 250 nM | 4280 nM | 
13 | O=c1[nH]/c(=N\OCCCCc2ccccc2)ccn1[C@@H]1O[C@H](COP(=O)(O)OP(=O)(O)OP(=O)(O)O)[C@@H](O)[C@H]1O | 214 nM | 54 nM | 251 nM | 
14 | O=c1[nH]/c(=N\OCCCc2cccnc2)ccn1[C@@H]1O[C@H](COP(=O)(O)OP(=O)(O)OP(=O)(O)O)[C@@H](O)[C@H]1O | 327 nM | 300 nM | 2950 nM | 
15 | C#CCCNC(=O)COc1ccc(CCCO/N=c2/ccn([C@@H]3O[C@H](COP(=O)(O)OP(=O)(O)OP(=O)(O)O)[C@@H](O)[C@H]3O)c(=O)[nH]2)cc1 | 109 nM | 40 nM | 183 nM | 
16 | O=c1[nH]/c(=N\OCCCc2ccc(Br)cc2)ccn1[C@@H]1O[C@H](COP(=O)(O)OP(=O)(O)OP(=O)(O)O)[C@@H](O)[C@H]1O | 350 nM | 141 nM | 225 nM | 
17 | O=c1[nH]/c(=N\OCCCc2ccsc2)ccn1[C@@H]1O[C@H](COP(=O)(O)OP(=O)(O)OP(=O)(O)O)[C@@H](O)[C@H]1O | 103 nM | 20 nM | 164 nM | 
18 | O=c1[nH]/c(=N\OCCCc2ccc([N+](=O)[O-])cc2)ccn1[C@@H]1O[C@H](COP(=O)(O)OP(=O)(O)OP(=O)(O)O)[C@@H](O)[C@H]1O | 458 nM | 84 nM | 1330 nM | 
19 | O=c1[nH]/c(=N\OCCOc2ccccc2)ccn1[C@@H]1O[C@H](COP(=O)(O)OP(=O)(O)OP(=O)(O)O)[C@@H](O)[C@H]1O | 3400 nM | 430 nM | 1780 nM | 
20 | COc1ccc(CCCO/N=c2/ccn([C@@H]3O[C@H](COP(=O)(O)OP(=O)(O)OP(=O)(O)O)[C@@H](O)[C@H]3O)c(=O)[nH]2)cc1 | 47 nM | 23 nM | 277 nM | 
21 | O=c1[nH]/c(=N\OCCCc2ccc(F)cc2)ccn1[C@@H]1O[C@H](COP(=O)(O)OP(=O)(O)OP(=O)(O)O)[C@@H](O)[C@H]1O | 547 nM | 105 nM | 1210 nM | 
22 | N#CC(CCO/N=c1/ccn([C@@H]2O[C@H](COP(=O)(O)OP(=O)(O)OP(=O)(O)O)[C@@H](O)[C@H]2O)c(=O)[nH]1)(c1ccccc1)c1ccccc1 | 934 nM | 47 nM | 177 nM | 
